From publication PMC4245983 (Biochemistry, 2014)
Entries after “also recorded” stand apart in the source; their conditions may differ.

How the values were obtained:
HscA386(T212V) = assay: 2D 1H-15N TROSY-HSQC nucleotide binding to HscA386; set-up: species or system Escherichia coli; conditions: TED buffer lacking Mg2+, pH 7.5, 10 mM ATP
In short: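 0.3 mM [U-15N]-labelled NBD construct (expressed in Rosetta Blue DE3 in M9 medium with 1 g/L 15NH4Cl, 0.4 mM IPTG, 4 h). Solvent was TED buffer with 7% D2O and 0.02% sodium azide. 2D 1H–15N TROSY-HSQC spectra were taken without nucleotide and with 10 mM ATP at 25 °C, 800 MHz, and compared.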

HscA [1] = assay: ATPase activity as a function of ATP concentration; assay type: biochemical, Escherichia coli; conditions: for Vmax from Michaelis-Menten fit: 2–1000 μM ATP, 1 μM HscA, HMKD pH 7.3, 25 °C, n = 3; for apparent ATP binding affinity, comparison of HscA386 and HscA395: from Km comparison
In short: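 NBD constructs (stop codons at residue 387 or 396; DEAE then Superdex 75 purification) were used at 1 μM in HMKD (50 mM HEPES pH 7.3, 150 mM KCl, 10 mM MgCl2, 1 mM DTT), 25 °C. ATP was 2, 4, 10, 40, 100 and 1000 μM. Pi release was monitored continuously by EnzChek coupled assay at 360 nm against a Pi standard curve. Means of three replicates were fit by nonlinear Michaelis–Menten regression for Km and Vmax.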

HscA [2] = assay: Steady-state ATPase assay of HscA variants; assay type: biochemical, Escherichia coli; conditions: for fold increase in ATPase activity vs HscA386 / fold increase in ATPase activity vs WT HscA: 1 μM HscA, 1 mM ATP, HMKD pH 7.3, 25 °C; for fold increase in ATPase activity vs HscA386: relative to HscA386; for fold increase in ATPase activity vs WT HscA: relative to WT HscA
In short: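 Steady-state hydrolysis at 25 °C in HMKD (50 mM HEPES pH 7.3, 150 mM KCl, 10 mM MgCl2, 1 mM DTT) with 1 μM HscA variant and 1 mM ATP. Pi release was followed continuously by EnzChek enzyme-coupled assay at 360 nm and converted via a Pi standard curve to min–1. Three or more replicates. Linker peptide was dissolved in HMKD with 10% DMSO and added at 5–500 μM final.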

[3] = Differential scanning fluorimetry; assay type: physicochemical; conditions: relative to HscA386
In short: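 2 μM protein in 5 mM HEPES pH 7.3, 10 mM MgCl2, 10 mM KCl with 10 μM SYPRO orange, in triplicate. Heated 15–99 °C in a real-time PCR instrument; excitation 492 nm, emission 610 nm. Tm was taken where the first derivative of fluorescence reached its minimum.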

IscU = conditions: cited from earlier work
HscA389 = assay: Steady-state ATPase assay of HscA389 with HscB or IscU; assay type: biochemical, Escherichia coli; conditions: 50:1 molar ratio (50 μM HscB or IscU), 25 °C, n = 3
In short: (§1)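 HscB or IscU (50-fold molar excess, 50 μM) was added to 1 μM HscA variant (full-length WT or NBD construct). Reactions used HMKD buffer pH 7.3 with 1 mM ATP at 25 °C. Phosphate release was monitored continuously by EnzChek coupled assay at 360 nm, calibrated with a Pi standard curve. Three or more replicates.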

HscA386 [4] = assay: Steady-state ATPase assay of HscA386; assay type: biochemical, Escherichia coli; conditions: for effect on ATPase activity of HscA386: 50:1 molar ratio (50 μM HscB or IscU), 25 °C, n = 3; for effect on ATPase activity of HscA386 by linker peptide: 5–500 μM linker peptide, 1 μM HscA386, HMKD with 10% DMSO
WT HscA [5] = assay: Steady-state ATPase assay of WT HscA with HscB or IscU; assay type: biochemical, Escherichia coli; conditions: for effect on ATPase activity of WT HscA: 50-fold molar excess of HscB or IscU, 25 °C, n = 3
In short: as §1

HscA395 = assay: Steady-state ATPase assay of HscA395 with HscB or IscU; assay type: biochemical, Escherichia coli; conditions: 50:1 molar ratio (50 μM HscB or IscU), 25 °C, n = 3
In short: as §1

WT HscA [6] = conditions: J-domain interactions; cited from earlier work
HscA386 [7] = assay: 2D 1H-15N TROSY-HSQC linker peptide binding to HscA386; set-up: species or system Escherichia coli; conditions: 0.2 mM [U-15N]HscA386, 3 mM linker peptide (15-fold molar excess), TED buffer, 900 MHz
[8] = Solubility of linker peptide; assay type: physicochemical; conditions: TED buffer pH 7.5 without DMSO, upper limit concentration of 3 mM

With Nc1ncnc2c1ncn2[C@@H]1O[C@H](COP(=O)(O)OP(=O)(O)OP(=O)(O)O)[C@@H](O)[C@H]1O [ATP] the “ATP binding in the absence of Mg2+ (TROSY-HSQC)” value (HscA386(T212V)) was “nearly superimposable”.

For “HscA386: isolated nucleotide-binding domain (NBD) of HscA”, the “Vmax from Michaelis-Menten fit” value (HscA [1]) was 0.039 ± 0.001 min^–1 and the “apparent ATP binding affinity, comparison of HscA386 and HscA395” value (HscA [1]) was “equivalent; also recorded: identical within experimental error”.

For “HscA389: NBD of HscA containing a short (three-amino acid) linker peptide, LLL motif”, the “fold increase in ATPase activity vs HscA386” value (HscA [2]) was 7 fold and the “fold increase in ATPase activity vs WT HscA” value (HscA [2]) was 9 fold.

In the case of “HscA395: NBD of HscA containing the full-length (nine-amino acid) linker peptide”, the “fold increase in ATPase activity vs HscA386” value (HscA [2]) is reported as 13 fold, the “fold increase in ATPase activity vs WT HscA” value (HscA [2]) is reported as 17 fold and the “fold faster ATP hydrolysis than HscA386 in the presence of linker peptide” value (HscA [2]; relative to HscA386 + 500 μM linker peptide) is reported as 3 fold. The “Vmax from Michaelis-Menten fit” value (HscA [1]) was 0.446 ± 0.016 min^–1, the “apparent ATP binding affinity, comparison of HscA386 and HscA395” value (HscA [1]) was “equivalent; also recorded: identical within experimental error” and the “basal thermostability vs HscA386” value [3] was “higher than those of HscA386; also recorded: increases basal thermostability in comparison to that of HscA386”.

In the case of HscB: Hsp40-type cochaperone of HscA, the “preferential binding to conformational state of IscU” value (IscU) is given as “binds preferentially to the S-state”, the “effect on ATPase activity of HscA389” value (HscA389) is given as “not affected; also recorded: did not elicit any stimulation of ATPase activity” and the “effect on ATPase activity of HscA386” value (HscA386 [4]) is given as “not affected; also recorded: did not elicit any stimulation of ATPase activity; also recorded: neither the isolated NBD (HscA386) nor the NBD with a full interdomain liker (HscA395) was receptive to ATPase stimulation”. The “fold increase in ATPase activity of WT HscA” value (WT HscA [5]; 1 μM WT HscA with 50 μM HscB) was 8 factor, the “effect on ATPase activity of WT HscA” value (WT HscA [5]) was “enhanced” and the “effect on ATPase activity of HscA395” value (HscA395) was “not affected; also recorded: did not elicit any stimulation of ATPase activity; also recorded: neither the isolated NBD (HscA386) nor the NBD with a full interdomain liker (HscA395) was receptive to ATPase stimulation”. The “HscB-mediated activation of full-length HscA ATPase activity” value (WT HscA [6]) was “sensitive to HscB-mediated activation of ATPase activity”.

With “IscU: scaffold protein, substrate of HscA” the “effect on ATPase activity of HscA389” value (HscA389) was “no effect on the ATPase activities of any of the NBD variants; also recorded: not affected”, the “effect on ATPase activity of HscA386” value (HscA386 [4]) was “no effect on the ATPase activities of any of the NBD variants; also recorded: not affected” and the “effect on ATPase activity of WT HscA” value (WT HscA [5]) was “enhanced”. The “effect on ATPase activity of HscA395” value (HscA395) was “no effect on the ATPase activities of any of the NBD variants; also recorded: not affected”.

With LLLDVIPLS [linker peptide] the “binding of linker peptide to HscA386 (chemical shift perturbation)” value (HscA386 [7]) was “widespread chemical shift perturbations, including distinct broadening of some signals; also recorded: relatively weaker binding interactions; also recorded: weakly binding”, the “binding of linker peptide to HscA386 (chemical shift perturbation)” value (HscA386 [7]; listed as synthetic peptide) was “widespread NMR chemical shift perturbations indicative of a binding interaction” and the “solubility of linker peptide in TED buffer” value [8] was “partially dissolved”. The “effect on ATPase activity of HscA386 by linker peptide” value (HscA386 [4]) was “A concentration dependence was observed” and the “effect on ATPase activity of HscA386 by linker peptide” value (HscA386 [4]; listed as synthetic peptide) was “stimulated its ATPase activity”.
